Experimental data published in ChEMBL document CHEMBL3763025, “Synthesis of novel diflunisal hydrazide-hydrazones as anti-hepatitis C virus agents and hepatocellular carcinoma inhibitors” (Eur J Med Chem, 2016).
The source made the active and inactive calls. No cut-off for these calls is given here.

Tests used:
[1] = Selectivity index, ratio of CC50 for human Huh7.5 cells to EC50 for HCV genotype 1b infected in Huh7/Rep-Feo1b cells; parameters: species or system Huh-7
Outline: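 Selectivity index taken as the ratio of CC50 (MTS assay, parental Huh7.5 cells) to EC50 (dose-response curves at 8-10 concentrations, Huh7/Rep-Feo1b luciferase replicon, 42 h treatment).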

[2] = system: Hepatitis C virus; test: Antiviral activity against HCV genotype 1b infected in Huh7/Rep-Feo1b cells assessed as inhibition of viral replication after 42 hrs by MTS assay; assay type: functional, organism-based, Hepacivirus hominis; settings: Huh-7, 42 h
Outline: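 Huh7/Rep-Feo1b replicon reporter cells kept in DMEM with 10% fetal calf serum and 0.5 mg/mL G418 at 37°C, 5% CO2. Cells seeded at 1x10^4 per well, dosed 8 h later and incubated 42 h with DMSO as control. Luciferase signal read relative to DMSO. EC50 derived from dose-response curves at 8-10 concentrations, mean of three independent experiments with standard deviation.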

[3] = system: Hepacivirus hominis; test: Inhibition of HCV NS5B RNA dependent RNA polymerase using UTP/[alpha-32P]UTP as substrate at 50 uM after 1 hr by liquid scintillation counter analysis
[4] = system: Hepatitis C virus; test: Antiviral activity against HCV genotype 1b infected in Huh7/Rep-Feo1b cells assessed as inhibition of viral replication at 50 uM after 42 hrs by MTS assay relative to control; assay type: functional, Hepacivirus hominis; settings: Huh-7, 42 h
Outline: (§1)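 Replicon reporter cells (Huh7/Rep-Feo1b or Huh7.5-FGR-JC1-Rluc2A) grown in DMEM with 10% fetal calf serum and 0.5 mg/mL G418 at 37°C, 5% CO2. Seeded at 1x10^4 per well, compound added 8 h after seeding at 50 µM for 42 h. Luciferase signal expressed relative to equivalent DMSO-treated controls. Average of three independent experiments.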

[5] = system: Hepatitis C virus; test: Antiviral activity against HCV genotype 2a infected in Huh7.5 FGR-JC1-Rluc2A cells assessed as inhibition of viral replication at 50 uM after 42 hrs by MTS assay relative to control; assay type: functional; settings: Hepacivirus hominis, Huh7.5, 42 h, in the assay text read “Renilla luciferase reporter assay” for “MTS assay”; outline: as §1
[6] = Cytotoxicity against human Huh7.5 cells assessed as cell viability after 42 hrs by MTS assay; assay type: cell-based, Huh-7
Outline: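 CC50 measured in parental Huh7.5 cells using the colorimetric MTS assay, with equal amounts of DMSO as control. Mean of three independent experiments with standard deviation.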

[7] = system: Mahlavu; test: Induction of apoptosis in human Mahlavu cells assessed as cleavage of PARP protein at IC50 after 72 hrs by Western blot analysis; assay type: functional, cell-based
Outline: (§2)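 Cells plated in 100 mm dishes. […] Western blot probed with anti-PARP to detect cleaved PARP, with β-actin as loading control.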

[8] = Cytotoxicity against human FOCUS cells assessed as inhibition of cell proliferation after 72 hrs by sulforhodamine B assay; assay type: functional, cell-based
Outline: (§3)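 Liver cancer cells grown in DMEM or RPMI with 10% FCS, 2 mM L-glutamine and penicillin/streptomycin at 37°C, 5% CO2. Plated at 1000-3000 cells per well for 24 h, then exposed to 2.5–40 µM for 72 h. Cells TCA-fixed, stained with 0.4% sulforhodamine B in 1% acetic acid, dye solubilized in 10 mM Tris base, absorbance read at 515 nm. Normalized to DMSO, triplicate.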

[9] = Cytotoxicity against human SNU475 cells assessed as inhibition of cell proliferation after 72 hrs by sulforhodamine B assay; assay type: functional, cell-based, SNU-475; outline: as §3
[10] = system: Huh-7; test: Induction of apoptosis in human HuH7 cells assessed as nuclear condensation at IC50 after 72 hrs by hoechst 33258 staining based fluorescence microscopy; assay type: functional, cell-based
[11] = Cytotoxicity against human HuH7 cells assessed as inhibition of cell proliferation after 72 hrs by sulforhodamine B assay; assay type: functional, cell-based, Huh-7; outline: as §3
[12] = system: Huh-7; test: Induction of apoptosis in human HuH7 cells assessed as cleavage of PARP protein at IC50 after 72 hrs by Western blot analysis; assay type: functional, cell-based; outline: as §2
[13] = system: HepG2; test: Cytotoxicity against human HepG2 cells assessed as inhibition of cell proliferation after 72 hrs by sulforhodamine B assay; assay type: functional, cell-based; outline: as §3
[14] = system: Huh-7; test: Induction of apoptosis in human HuH7 cells assessed as DNA fragmentation at IC50 after 72 hrs by hoechst 33258 staining based fluorescence microscopy; assay type: functional, cell-based
[15] = Cytotoxicity against human Hep3B cells assessed as inhibition of cell proliferation after 72 hrs by sulforhodamine B assay; assay type: functional, cell-based, Hep 3B2; outline: as §3
[16] = Cytotoxicity against human Mahlavu cells assessed as inhibition of cell proliferation after 72 hrs by sulforhodamine B assay; assay type: functional, cell-based; outline: as §3
[17] = Cell cycle arrest in human Mahlavu cells assessed as accumulation at subG1/G0 phase at IC50 after 72 hrs by propidium iodide staining-based Muse cell cycle analyzer; assay type: functional

Compound	inhibition [3]	Ratio CC50/EC50 [1]	EC50 [2] [µM]	inhibition at 50 µM [4] [%]	inhibition at 50 µM [5] [%]	CC50 at 42 h [6] [µM]	further results
O=C(N/N=C/c1cccc2ccccc12)c1cc(-c2ccc(F)cc2F)ccc1O	inactive	>6.1	16.5	79	70	> 200	
O=C(N/N=C/c1c(Cl)cccc1Cl)c1cc(-c2ccc(F)cc2F)ccc1O	inactive			72	96	< 50	
O=C(N/N=C/c1c(F)cccc1F)c1cc(-c2ccc(F)cc2F)ccc1O	inactive			69	72	> 100	
O=C(N/N=C/c1ccc(C(F)(F)F)cc1)c1cc(-c2ccc(F)cc2F)ccc1O	12%			86	99	< 50	
O=C(O)c1cc(-c2ccc(F)cc2F)ccc1O [DIFLUNISAL]							IC50 [8]: 29.8 µM; IC50 ([9]; snu-475): Not Active; Activity [10]: inactive; IC50 ([11]; huh-7): Not Active; IC50 ([13]; hepg2): Not Active; Activity [14]: inactive; IC50 ([15]; hep 3b2): Not Active; IC50 [16]: 51.7 µM
O=C(N/N=C/c1c(F)cccc1Cl)c1cc(-c2ccc(F)cc2F)ccc1O	11%	>12.8	3.9	83	74	> 50	
O=C(N/N=C/c1cccc(Oc2ccccc2)c1)c1cc(-c2ccc(F)cc2F)ccc1O	14%			92	99	< 50	
O=C(N/N=C/c1ccc2c(c1)OC(F)(F)O2)c1cc(-c2ccc(F)cc2F)ccc1O	inactive			65	95	< 50	
Cc1ccc(/C=N/NC(=O)c2cc(-c3ccc(F)cc3F)ccc2O)s1	8%			64	95	> 50	
CCc1ccc(/C=N/NC(=O)c2cc(-c3ccc(F)cc3F)ccc2O)s1	inactive			65	96	> 50	
O=C(N/N=C/c1cccs1)c1cc(-c2ccc(F)cc2F)ccc1O	17%	>3.2	15.6	91	98	> 50	

Further lines, with some results ahead:

inhibition [3]	Compound	Ratio CC50/EC50 [1]	EC50 [2] [µM]	inhibition at 50 µM [4] [%]	inhibition at 50 µM [5] [%]	CC50 at 42 h [6] [µM]	further results
8%	O=C(N/N=C/c1cccnc1)c1cc(-c2ccc(F)cc2F)ccc1O	>24.7	8.1	83	88	> 200	
7%	O=C(N/N=C/c1ccncc1)c1cc(-c2ccc(F)cc2F)ccc1O			33	23	> 50	
inactive	O=C(N/N=C/c1ccc2ccccc2c1)c1cc(-c2ccc(F)cc2F)ccc1O			65	58	> 100	
inactive	N#Cc1ccc(/C=N/NC(=O)c2cc(-c3ccc(F)cc3F)ccc2O)cc1	>16.9	11.8	77	82	> 200	
9%	O=C(N/N=C/c1cccc(Br)c1)c1cc(-c2ccc(F)cc2F)ccc1O			81	92	< 50	
7%	O=C(N/N=C/c1ccccc1Cl)c1cc(-c2ccc(F)cc2F)ccc1O			90	78	< 50	
inactive	O=C(N/N=C/c1ccccn1)c1cc(-c2ccc(F)cc2F)ccc1O	>25.6	3.9	79	90	> 100	Activity [7]: Active; IC50 [8]: 9.29 µM; IC50 ([9]; Homo sapiens, SNU-475, 72 h, read-out: IC50): 8.33 µM; Activity [10]: Active; IC50 ([11]; Homo sapiens, Huh-7, 72 h, read-out: IC50): 10 µM; Activity [12]: inactive; IC50 ([13]; Homo sapiens, HepG2, 72 h, read-out: IC50): 10.3 µM; Activity [14]: Active; IC50 ([15]; Homo sapiens, Hep3B, 72 h, read-out: IC50): 16.2 µM; IC50 [16]: 4.74 µM; Activity [17]: Active
inactive	O=C(N/N=C/c1ccc(Cl)c(Cl)c1)c1cc(-c2ccc(F)cc2F)ccc1O			66	95	< 50	
18%	O=C(N/N=C/c1cccc(C(F)(F)F)c1)c1cc(-c2ccc(F)cc2F)ccc1O			87	99	< 50	
